Assay results published in ChEMBL document CHEMBL3352314, “Synthesis and antiproliferative activity of 8-hydroxyquinoline derivatives containing a 1,2,3-triazole moiety” (Eur J Med Chem, 2014).
Values after ≈ are worked out from the molar mass of the structure shown.

How the values were obtained:
[1] = tested on: NCI/ADR-RES; test: Antiproliferative activity against human NCI/ADR-RES cells assessed as growth inhibition after 48 hrs by sulforhodamine B assay; assay type: functional
In short: (§1)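 Cells in RPMI with penicillin:streptomycin added, exposed 48 h at 37 °C, 5% CO2 to 0.25, 2.5, 25 and 250 µg/mL compound in DMSO/RPMI (0.1% v/v). Doxorubicin (0.025–25 µg/mL) served as positive control. Cells were then fixed with 50% TCA and stained with sulforhodamine B, with protein read at 540 nm. Growth = 100×(T−T0)/(C−T0), using T0 and 48 h readings. GI50 was obtained by non-linear regression. Done in triplicate.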

[2] = tested on: HaCaT; test: Selectivity index, ratio of GI50 for human HaCaT cells to GI50 for human MCF7 cells; assay type: functional
[3] = tested on: U-251; test: Antiproliferative activity against human U251 cells assessed as growth inhibition after 48 hrs by sulforhodamine B assay; assay type: functional; conditions: U-251, 48 h; in short: as §1
[4] = tested on: 786-0; test: Antiproliferative activity against human 786-0 cells assessed as growth inhibition after 48 hrs by sulforhodamine B assay; assay type: functional; conditions: 786-0, 48 h; in short: as §1
[5] = tested on: NCI-H460; test: Antiproliferative activity against human NCI-H460 cells assessed as growth inhibition after 48 hrs by sulforhodamine B assay; assay type: functional; conditions: NCI-H460, 48 h; in short: as §1
[6] = Antiproliferative activity against human PC3 cells assessed as growth inhibition after 48 hrs by sulforhodamine B assay; assay type: functional; conditions: PC-3, 48 h; in short: as §1
[7] = tested on: HaCaT; test: Selectivity index, ratio of GI50 for human HaCaT cells to GI50 for human OVCAR3 cells; assay type: functional
[8] = Antiproliferative activity against human HaCaT cells assessed as growth inhibition after 48 hrs by sulforhodamine B assay; assay type: cell-based; in short: as §1
[9] = tested on: HaCaT; test: Selectivity index, ratio of GI50 for human HaCaT cells to GI50 for human PC3 cells; assay type: functional
[10] = tested on: MCF7; test: Antiproliferative activity against human MCF7 cells assessed as growth inhibition after 48 hrs by sulforhodamine B assay; assay type: functional; conditions: MCF7, 48 h; in short: as §1
[11] = tested on: NCI-H460; test: Selectivity index, ratio of GI50 for human HaCaT cells to GI50 for human NCI-H460 cells; assay type: functional
[12] = Antiproliferative activity against human OVCAR3 cells assessed as growth inhibition after 48 hrs by sulforhodamine B assay; assay type: functional; conditions: OVCAR-3, 48 h; in short: as §1
[13] = tested on: HaCaT; test: Selectivity index, ratio of GI50 for human HaCaT cells to GI50 for human 786-0 cells; assay type: functional
[14] = tested on: HaCaT; test: Selectivity index, ratio of GI50 for human HaCaT cells to GI50 for human U251 cells; assay type: functional
[15] = tested on: HaCaT; test: Selectivity index, ratio of GI50 for human HaCaT cells to GI50 for human NCI/ADR-RES cells; assay type: functional

Row | GI50 [3] [µg/mL] | GI50 [4] [µg/mL] | GI50 [5] [µg/mL] | GI50 [10] [µg/mL] | SMILES | GI50 [1] [µg/mL] | RatioGI50 [2] | GI50 [6] [µg/mL] | RatioGI50 [7] | GI50 at 48 h [8] [µg/mL] | RatioGI50 [9] | RatioGI50 [11] | GI50 [12] [µg/mL] | RatioGI50 [13] | RatioGI50 [14] | RatioGI50 [15]
1 | > 250 | 22.6 (≈ 48.1 µM) | 24.6 (≈ 52.3 µM) | 25 (≈ 53.2 µM) | Ic1ccc(Cn2cc(CCCOc3cccc4cccnc34)nn2)cc1 | > 250 | >10 | 24.7 (≈ 52.5 µM) | >10.1 | > 250 | >10.1 | >10.2 | 24.7 (≈ 52.5 µM) | >11.1 | – | –
2 | 3.1 (≈ 6.92 µM) | 5.6 (≈ 12.5 µM) | 7.4 (≈ 16.5 µM) | 2.9 (≈ 6.48 µM) | Clc1cc(Cl)c(Cn2cc(CCCOc3cccc4cccnc34)nn2)c(Cl)c1 | 2.8 (≈ 6.25 µM) | 1.8 | 2.8 (≈ 6.25 µM) | 0.5 | 5.3 (≈ 11.8 µM) | 1.9 | 0.7 | 11.4 (≈ 25.5 µM) | 0.9 | 1.7 | 1.9
3 | 25.1 (≈ 67.2 µM) | 69.4 (≈ 186 µM) | 44.3 (≈ 119 µM) | 27.8 (≈ 74.4 µM) | c1cncc(CCCn2cc(CCCOc3cccc4cccnc34)nn2)c1 | 12.5 (≈ 33.5 µM) | 0.9 | 26.7 (≈ 71.5 µM) | 0.6 | 25 (≈ 66.9 µM) | 0.9 | 0.6 | 39.1 (≈ 105 µM) | 0.4 | 1 | 2
4 | 24.3 (≈ 48.9 µM) | 30.8 (≈ 62 µM) | 30.1 (≈ 60.6 µM) | 2.6 (≈ 5.24 µM) | CC1(C)O[C@H]2[C@@H](O1)[C@@H](Cn1cc(CCCOc3cccc4cccnc34)nn1)O[C@@H]1OC(C)(C)O[C@@H]12 | 28.6 (≈ 57.6 µM) | 11.3 | 16.2 (≈ 32.6 µM) | >117.6 | 29.4 (≈ 59.2 µM) | 1.8 | 1 | < 0.25 | 0.9 | 1.2 | 1
5 | 26.5 (≈ 60.4 µM) | 26.1 (≈ 59.5 µM) | 29.2 (≈ 66.6 µM) | 27.2 (≈ 62 µM) | O=C(Cn1cc(CCCOc2cccc3cccnc23)nn1)OCc1ccc(F)c(F)c1 | 4.9 (≈ 11.2 µM) | 0.8 | 2.9 (≈ 6.61 µM) | 1.4 | 21.4 (≈ 48.8 µM) | 7.4 | 0.7 | 15.1 (≈ 34.4 µM) | 0.8 | 0.8 | 4.4
6 | 0.039 (≈ 0.0718 µM) | 0.15 (≈ 0.276 µM) | < 0.025 | 0.038 (≈ 0.0699 µM) | COc1cccc2c1C(=O)c1c(O)c3c(c(O)c1C2=O)C[C@@](O)(C(=O)CO)C[C@@H]3O[C@H]1C[C@H](N)[C@H](O)[C@H](C)O1 [DOXORUBICIN] | 0.54 (≈ 0.994 µM) | – | 3.8 (≈ 6.99 µM) | – | 0.11 (≈ 0.202 µM) | – | – | 0.43 (≈ 0.791 µM) | – | – | –

The remaining lines, values behind:

Row | SMILES | GI50 [3] [µg/mL] | GI50 [4] [µg/mL] | GI50 [5] [µg/mL] | GI50 [10] [µg/mL] | GI50 [1] [µg/mL] | RatioGI50 [2] | GI50 [6] [µg/mL] | RatioGI50 [7] | GI50 at 48 h [8] [µg/mL] | RatioGI50 [9] | RatioGI50 [11] | GI50 [12] [µg/mL] | RatioGI50 [13] | RatioGI50 [14] | RatioGI50 [15]
7 | Fc1ccc(Cn2cc(CCCOc3cccc4cccnc34)nn2)cc1 | 20.7 (≈ 57.1 µM) | 195 (≈ 538 µM) | 34.4 (≈ 94.9 µM) | 11.7 (≈ 32.3 µM) | 49.4 (≈ 136 µM) | 9.8 | 20.1 (≈ 55.5 µM) | 5 | 115 (≈ 318 µM) | 5.7 | 3.3 | 23.1 (≈ 63.7 µM) | 0.6 | 5.6 | 2.3
8 | Clc1ccc(Cn2cc(CCCOc3cccc4cccnc34)nn2)cc1 | 3.4 (≈ 8.97 µM) | 2.8 (≈ 7.39 µM) | 11.2 (≈ 29.6 µM) | 6.2 (≈ 16.4 µM) | 11.6 (≈ 30.6 µM) | 0.7 | 3.6 (≈ 9.5 µM) | 0.5 | 4.2 (≈ 11.1 µM) | 1.2 | 0.4 | 8.1 (≈ 21.4 µM) | 1.5 | 1.2 | 0.4
9 | Brc1ccc(Cn2cc(CCCOc3cccc4cccnc34)nn2)cc1 | 8.4 (≈ 19.8 µM) | 25.9 (≈ 61.2 µM) | 11.7 (≈ 27.6 µM) | 28 (≈ 66.1 µM) | 25.8 (≈ 60.9 µM) | 1 | 8.4 (≈ 19.8 µM) | 1.1 | 29.2 (≈ 69 µM) | 3.5 | 2.5 | 27.2 (≈ 64.3 µM) | 1.1 | 3.5 | 1.1
10 | FC(F)(F)Oc1ccc(Cn2cc(CCCOc3cccc4cccnc34)nn2)cc1 | 9.8 (≈ 22.9 µM) | 7.9 (≈ 18.4 µM) | 10.4 (≈ 24.3 µM) | 3.1 (≈ 7.24 µM) | 5.5 (≈ 12.8 µM) | 1.3 | 5 (≈ 11.7 µM) | 0.2 | 4 (≈ 9.34 µM) | 0.8 | 0.4 | 24.5 (≈ 57.2 µM) | 0.5 | 0.4 | 0.7
11 | Fc1ccc(Cn2cc(CCCOc3cccc4cccnc34)nn2)cc1F | 18.2 (≈ 47.8 µM) | 8.5 (≈ 22.3 µM) | 23.7 (≈ 62.3 µM) | 21.3 (≈ 56 µM) | 42.1 (≈ 111 µM) | 1.9 | 6.6 (≈ 17.4 µM) | 0.7 | 41.7 (≈ 110 µM) | 6.3 | 1.8 | 63.5 (≈ 167 µM) | 4.9 | 2.3 | 1
12 | Clc1ccc(Br)cc1Cn1cc(CCCOc2cccc3cccnc23)nn1 | 8.7 (≈ 19 µM) | > 250 | 7.9 (≈ 17.3 µM) | 9.6 (≈ 21 µM) | 2.5 (≈ 5.46 µM) | 0.5 | 8.2 (≈ 17.9 µM) | 0.6 | 4.9 (≈ 10.7 µM) | 0.6 | 0.6 | 8 (≈ 17.5 µM) | – | 0.6 | 2
13 | c1ccc(Cn2cc(CCCOc3cccc4cccnc34)nn2)cc1 | 25.2 (≈ 73.2 µM) | 25 (≈ 72.6 µM) | 28.6 (≈ 83 µM) | 12.7 (≈ 36.9 µM) | 10.4 (≈ 30.2 µM) | 1 | 16.8 (≈ 48.8 µM) | 0.5 | 12.7 (≈ 36.9 µM) | 0.8 | 0.4 | 24.3 (≈ 70.6 µM) | 0.5 | 0.5 | 1.2
